# High-throughput results from PubChem BioAssay.
# Most compounds without a hit are left out; they make up all but 1.4% or so of the library.
# FN deposition inh: fibronectin deposition inhibition; inhibition, % at 12.6 µM; 350,000 compounds, 0.086% hits; AH1F fibroblasts, Alexa488-fibronectin deposition fluorescence, overnight;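 active = mean inhibition across replicates of 30% or more, regardless of how many single replicates reach that level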;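 also: positive control wells lacked labelled fibronectin entirely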
#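 Test system: AH1F fibroblast monolayer depositing Alexa488-labelled fibronectin into matrix. Input: 10000 cells per well. Technique: fluorescence, ex 485 nm, em 525 nm. Buffer or medium: DMEM plus 2% serum, read in PBS. Timing: 1 h cell adhesion before compound, then overnight fibronectin incubation. Compound: single dose, pinned. Read-out basis: inhibition from reduced deposited-fibronectin fluorescence.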
# PDI inh: blocks human protein disulfide isomerase activity | inhibition, % at 10 µM | P07237 | 350,000 compounds, 0.052% hits | PDI insulin aggregation turbidity, A650, 90 min;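 active = mean inhibition across replicates of 30% or more, whatever share of single replicates reach that level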
# GSIS activator: primary screen for activators of insulin secretion dependent on glucose, INS-1E cells, GLuc reporter luminescence; AID 743287; INS-1E GLuc reporter insulin secretion, 2-3 h; 370,000 compounds, 0.61% hits; activation, % at 16.6 µM;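 active = lowest replicate activation of at least 40%, so every replicate reaches that level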;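 also: 0% = median of neutral control wells and 100% = median of IBMX positive control wells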
# ERp5 block: inhibitors of human ERp5 | inhibition, % at 9.99 µM | Q15084 | ERp5 insulin aggregation, absorbance 650 nm, 90 min | 350,000 compounds, 0.05% hits;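 active = mean replicate inhibition above about 25%, with every replicate also reaching it, limit read from the data, passing the limit was not always enough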
# Target sequence (Q15084 whole entry, looked up): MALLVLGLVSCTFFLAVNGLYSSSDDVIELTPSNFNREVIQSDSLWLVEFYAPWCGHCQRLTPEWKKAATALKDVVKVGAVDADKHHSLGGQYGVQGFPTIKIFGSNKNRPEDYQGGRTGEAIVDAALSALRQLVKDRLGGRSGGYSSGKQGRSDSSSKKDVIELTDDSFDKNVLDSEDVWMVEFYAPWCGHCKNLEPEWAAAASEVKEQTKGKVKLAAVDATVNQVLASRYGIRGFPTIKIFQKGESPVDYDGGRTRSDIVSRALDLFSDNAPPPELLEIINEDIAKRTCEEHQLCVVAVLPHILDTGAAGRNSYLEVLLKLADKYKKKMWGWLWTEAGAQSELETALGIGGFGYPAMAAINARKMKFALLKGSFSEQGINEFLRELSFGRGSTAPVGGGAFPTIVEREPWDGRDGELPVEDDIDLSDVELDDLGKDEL
# HIV Env fusion: blocks HIV Env-driven cell-cell fusion; 360,000 compounds, 1.1% hits; inhibition, % at 12.3 µM; HeLa-JRFL Env/CEM21 cell fusion, luciferase;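 active = mean replicate inhibition score of at least 50 and every replicate individually at or above 50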;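 also: 0% = plate neutral controls and 100% = maraviroc near 300 nM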
# An asterisk follows results filed as active; · = no result given; [ ] = another dose, or the depositor's remark.
SMILES,FN deposition inh,PDI inh,GSIS activator,ERp5 block,HIV Env fusion
Cc1noc(C)c1S(=O)(=O)Nc1cccc2c1O[C@H](CN(C)Cc1ccc(C(F)(F)F)cc1)[C@H](C)CN([C@H](C)CO)C2=O,2.9,·,-22.7,-1.9,59.1*[16.7 µM]
C[C@@H]1CCCCO[C@H](CN(C)C(=O)Nc2cccc3ccccc23)[C@H](C)CN([C@H](C)CO)C(=O)c2cc(NS(=O)(=O)c3ccccc3)ccc2O1,-12.4,·,-10.7,-3.1,62.4*[16.7 µM]
CCc1cc2cc3c(cc2nc1SCC(=O)Nc1nnc(C)s1)OCCO3,·,-0.5,7.1,7.0,·
CC(C)CC#Cc1ccc2c(c1)O[C@H](CN(C)S(=O)(=O)c1cccc(F)c1)[C@@H](C)CN([C@H](C)CO)S2(=O)=O,·,·,-28.7,2.0,25.9[16.7 µM]
C/C(=N/Oc1nc(C)cc(C)n1)c1ccc(F)cc1,·,0.2,64.2*,·,·
COC(=O)c1nnn(-c2ccccc2)c1N,-11.5,0.7,·,·,-25.0
CSc1nnc(CCCCCNC(=O)OC(C)(C)C)o1,-1.9,3.9,-11.4,-0.9,4.3
Cc1cccc2[nH]c3c(N4CC=C(c5ccc(F)cc5)CC4)ncnc3c12,1.5,-4.8,40.8*,3.1,13.2
CCOc1ccccc1NC(=O)CSc1ccc(-c2ccco2)nn1,-6.9,20.2,60.7*,-19.0,-1.9
O=C(C[C@H]1C[C@H]2c3cc(NC(=O)NC4CCCC4)ccc3O[C@H]2[C@H](CO)O1)NC1CCCC1,0.2,·,8.1,3.0,10.1[16.7 µM]
COCCN=c1scc(C)n1/N=C/C1CC2C=CC1C2 (stereo not given),5.8,2.5,-1.3,-7.6,63.1*
COc1cc2c(cc1OC)C(=O)N1[C@H]3c4cc(C)ccc4OC[C@@H]3[C@H](c3ccccc3)[C@]1(C)C(=O)N2,8.5,7.1,-2.3,5.5,-43.4
CCN(CC)c1ccc(C(=C2C=CC(=[N+](CC)CC)C=C2)c2ccc(N(CC)CC)cc2)cc1,60.4*,15.3,·,4.3,62.1*
C[C@@H]1CN([C@@H](C)CO)C(=O)c2cccc(NC(=O)C3CCCCC3)c2O[C@H]1CN(C)CC1CCCCC1,·,·,8.1,-0.1,62.9*[16.7 µM]
C[C@H](CO)N1C[C@H](C)[C@@H](CN(C)Cc2ccncc2)OCc2ccccc2-c2ccccc2C1=O,-5.8,·,-0.3,-3.0,-2.0[16.7 µM]
COc1cccc(-c2cn(CC[C@H]3CC[C@H](NS(=O)(=O)Cc4ccccc4)[C@H](CO)O3)nn2)c1,6.9,·,9.7,1.9,7.0[16.7 µM]
CCCCc1[nH]c(=O)c(C#N)c2c1CSC(C)(C)C2,5.5,-0.2,28.6,·,-32.6
CC(=NNc1ccc2ccccc2n1)c1ccccn1,-7.6,·,7.0,1.2,109.6*
O=C1C=C(Nc2ccc(O)cc2)C(=O)c2ccccc21,47.2*,-2.4,9.3,-1.2,-74.6
Cc1ccc(S(=O)(=O)NCC(=O)OCC(=O)NCc2ccc3c(c2)OCO3)cc1,2.9,2.1,-39.1,-3.9,68.5*
O=C(O)c1ccc(N/N=C/c2ccc3nccnc3c2)cc1,-5.3,6.6,35.3,1.6,74.9*
Cc1noc(C)c1S(=O)(=O)N(C)C[C@@H]1OCCCC[C@H](C)Oc2ccc(NC(=O)C3CCCCC3)cc2C(=O)N([C@H](C)CO)C[C@@H]1C,·,·,-15.9,-11.0,-326.9[16.7 µM]
CCCc1cn(CC[C@H]2CC[C@H](NC(=O)C3CC3)[C@H](CO)O2)nn1,4.3,·,1.4,-3.1,7.4[16.7 µM]
C[C@@H]1CN([C@H](C)CO)C(=O)c2cc(NS(=O)(=O)c3ccc(Cl)cc3)ccc2O[C@@H]1CN(C)S(=O)(=O)c1cccs1,·,·,-10.6,-6.3,-15.9[16.7 µM]
CCCn1c(C2CCCN2c2nc(C)cs2)nc2cc(Cl)c(Cl)cc21 (stereo not given),-11.3,4.6,7.6,-5.6,69.7*
SMILES,FN deposition inh,PDI inh,GSIS activator,ERp5 block,HIV Env fusion
Cc1cc(N/N=C/c2ccccc2Cl)nc(NCc2ccccc2)n1,-1.6,-2.5,-11.3,·,·
Cn1c(=O)[nH]c(=O)c2c1nc(N1CCCCCC1)n2CC(N)=O,·,1.9,0.4,1.5,·
CC(NC(=O)CSc1ccc(S(=O)(=O)N2CCOCC2)cn1)c1ccc(Cl)cc1Cl (stereo not given),30.3*,-13.0,-28.8,-0.7,·
N=c1ccn2c(n1)O[C@H]1[C@H](O)[C@@H](CO)O[C@H]12,3.3,-5.4,13.0,2.6,24.1
N#CCSc1nc2ccccc2c(=O)n1CCC(=O)NC1CCCCC1,-2.7,1.3,·,0.3,-10.5
O=C(COC(=O)Cc1cccc(F)c1)NCCc1ccccc1,13.2,-4.5,·,3.9,·
COc1ccc(-c2ccc(SCC(=O)NC3CCCC3)nn2)cc1OC,14.1,8.6,80.3*,-3.7,-11.3
COc1cc(-c2nc(-c3cccnc3)no2)cc(OC)c1OC,1.8,0.0,15.3,·,-28.2
Cc1cc2cc(CN(Cc3ccco3)S(=O)(=O)c3c(C)ccc4nsnc34)c(=O)[nH]c2cc1C,·,8.4,·,·,77.3*
COc1ccc(NC(=O)Nc2ccc3c(c2)C(=O)N([C@H](C)CO)C[C@H](C)[C@@H](CN(C)S(=O)(=O)c2ccc(OC)cc2)O3)cc1,4.1,9.9,0.4,9.4,28.6
CC(C)Cn1c(=O)n(C)c(=O)c2[nH]cnc21,1.3,5.0,73.5*,-4.8,-285.8
CCC(=O)N(C)C[C@@H]1Oc2cc(C#CC(C)(C)O)ccc2S(=O)(=O)N([C@H](C)CO)C[C@@H]1C,2.1,·,8.3,6.2,-136.3[16.7 µM]
C=CCn1c(SCC(=O)NCc2ccco2)nc2sc3c(c2c1=O)CCCC3,·,-6.8,-16.3,·,·
O=C(CN1C(=O)c2ccccc2S1(=O)=O)c1ccc2c(c1)OCCO2,6.0,-0.9,-10.3,-3.5,84.2*
COCCNc1nc(NCc2ccccc2)nc2ccsc12,0.8,2.6,·,7.1,42.4
CC(=O)C1=C(C)N(Cc2ccc(Br)cc2)C(=S)NC1c1cccc(Cl)c1 (stereo not given),6.3,·,-40.9,4.8,70.0*
Cc1noc(C)c1NC(=O)N1C[C@@H](O)COC[C@H]2O[C@H](CC(=O)NCC3CC3)CC[C@@H]21,5.8,·,1.6,6.2,3.5[16.7 µM]
COc1ccccc1-c1ccc2c(c1)O[C@H](CN(C)S(=O)(=O)c1ccccc1)[C@H](C)CN([C@H](C)CO)S2(=O)=O,-4.8,·,-12.8,2.2,56.3*[16.7 µM]
CCOc1ccc(C(=O)Nc2ccccc2N2CCOCC2)cc1,·,1.8,7.5,·,·
C=CCn1c(Cc2ccc(OCC)cc2)nnc1SCC(N)=O,1.4,-3.3,2.1,·,77.3*
Cc1ccc(S(=O)(=O)N(CC(=O)Nc2ccc(C)cc2C)C(=O)N2CCN(C)CC2)cc1,·,12.4,221.3*,2.4,10.2
CCN(CC(O)CON=C1c2ccccc2-c2ccccc21)S(=O)(=O)c1ccc(C)cc1 (stereo not given),0.5,7.8,-35.3,·,79.1*
O=C(C[C@H]1C=C[C@H](NC(=O)Nc2ccccc2F)[C@@H](CO)O1)NCc1ccc(-c2ccccc2)cc1,-4.6,·,0.8,-0.3,-16.0[16.7 µM]
CC[C@@]12C(=O)N(c3cccc(F)c3)C(=O)N1[C@H](c1ccc(F)cc1)[C@@H]1C(=O)N(C3CCCCC3)C(=O)[C@@H]12,·,-7.5,·,·,·
